# Efflux pump inh = blocks antifungal efflux pumps in multiplex yeast assay; AID 485275; 330,000 tested, 0.44% active; inhibition, % at 10 µM; S. cerevisiae Candida pump triplex, Nile Red efflux;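 active = plate passing quality check with inhibition over a set limit, or well fluorescence over plate mean plus 4 SD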;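 note: Nile Red retained in pooled yeast measured as flow cytometry median fluorescence; 0% = buffer negative control and 100% = Enniatin B positive control; higher means more Nile Red kept so more efflux inhibition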
# Arrestin-AP2 inh = human beta-arrestin and AP2 interaction inhibition. 340,000 tested, 0.31% active. AID 504490. FITC-arrestin peptide / GST-AP2 beads, flow cytometry; AP2 beta2 appendage carries R879A mutation. inhibition, % at 10 µM;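 active = inhibition above a set limit, near 3 SD of compounds lacking own fluorescence, cut at about 54% in these data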;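 note: plate controls were DMSO wells for no effect and 5 µM unlabelled arrestin peptide for full effect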
#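 Assay system: GST-AP2 R879A bound to glutathione beads, E. coli-expressed; Medium: PBS with 0.05% Tween 20 and 0.1% BSA; Also added: fluorescein-tagged arrestin peptide at 50 nM final; Timing: 12 min plus 1 h, RT; Measured by: flow cytometry, FL1 (488/535 nm); Evaluation: percent drop in bead-associated FITC signal.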
# Neddyl block = inhibitors of human cullin neddylation; P61081+Q13564; 360,000 tested, 0.58% active; TR-FRET cullin neddylation, biochemical; inhibition, % at 25 µM; in the data active = inhibition above about 36%
# Target sequence (P61081 whole entry, looked up): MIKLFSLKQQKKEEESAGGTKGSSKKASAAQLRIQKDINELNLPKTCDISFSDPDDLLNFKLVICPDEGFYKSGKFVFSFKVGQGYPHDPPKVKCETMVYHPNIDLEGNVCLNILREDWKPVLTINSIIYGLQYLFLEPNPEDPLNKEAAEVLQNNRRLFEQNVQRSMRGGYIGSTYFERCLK
# Target sequence (Q13564 whole entry, looked up): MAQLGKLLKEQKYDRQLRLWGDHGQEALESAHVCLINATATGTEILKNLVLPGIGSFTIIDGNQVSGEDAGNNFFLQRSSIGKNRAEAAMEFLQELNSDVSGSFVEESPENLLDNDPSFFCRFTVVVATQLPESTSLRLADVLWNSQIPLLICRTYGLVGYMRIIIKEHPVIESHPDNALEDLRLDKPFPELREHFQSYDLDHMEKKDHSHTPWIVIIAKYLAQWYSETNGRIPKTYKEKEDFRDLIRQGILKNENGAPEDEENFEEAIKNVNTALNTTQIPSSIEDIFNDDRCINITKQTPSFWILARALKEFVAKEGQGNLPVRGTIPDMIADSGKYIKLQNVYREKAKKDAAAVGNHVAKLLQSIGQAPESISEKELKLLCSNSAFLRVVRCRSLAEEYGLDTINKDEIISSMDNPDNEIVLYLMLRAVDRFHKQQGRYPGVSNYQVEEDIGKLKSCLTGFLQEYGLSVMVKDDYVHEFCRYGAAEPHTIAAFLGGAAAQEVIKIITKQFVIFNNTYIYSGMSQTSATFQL
# Pemphigus Ab inh = human desmoglein-3 autoantibody binding inhibition | binding (percent of control), % at 10 µM | AID 588358 | P32926 | 310,000 tested, 0.48% active | DSG3-coupled beads, scFv-anti-DSG3-GFP binding, flow cytometry; hits give low values;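 active = binding more than 3 SD below its plate's average and above zero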;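 note: hits lower antibody fragment binding to DSG3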
# Neddyl inh conf = cullin neddylation inhibition, confirmation. shares compounds with Neddyl block. TR-FRET cullin neddylation biochemical assay. calls only at 25 µM. 1,800 tested, 13% active. AID 652217; in the data active = inhibition above about 40%;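 note: neddylation substrate is the cullin 1 ring ligase complex with SKP2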
# * hit, by the source's call; i = inactive; ? = inconclusive; nt = no result shown; + = active, no number. A selection: hits, their analogues and other compounds. The true share with any hit is near 1.7%.
SMILES,Efflux pump inh,Arrestin-AP2 inh,Neddyl block,Pemphigus Ab inh,Neddyl inh conf
CSc1nc2nccc(-c3ccc4c(c3)OCO4)n2n1,0,9,48*,104*,i
Cn1c(=O)n(C)c2cc(S(=O)(=O)Nc3ccccc3C(=O)O)ccc21,0,30,42*,97,i
Cc1nn(-c2ccccc2)c(Cl)c1/C=C(/CC(=O)O)c1nc2ccccc2s1,nt,5,-6,nt,nt
O=C(CCN1C(=O)S/C(=C\c2ccccc2)C1=O)Nc1ccc(S(=O)(=O)Nc2nccs2)cc1,0,16,-33,109,nt
CC1(C)C2CCC(CN=C(N)CSS(=O)(=O)O)C1C2 (centres undefined),nt,nt,8,112,nt
COC(=O)COc1ccc(S(=O)(=O)NC2CCCCCC2)cc1,0,8,5,107,nt
CC[n+]1c(/C=C/Nc2ccccc2)oc2ccccc21,0,-13,-14,137,nt
CC1CC(C)CN(C(=O)C(NS(=O)(=O)c2ccc(Br)s2)c2ccccc2)C1 (centres undefined),0,11,-4,99,nt
CCCCN(C(=O)c1ccc(N2C(=O)c3ccccc3C2=O)cc1)c1c(N)n(CC(C)C)c(=O)[nH]c1=O,nt,-3,-5,75,nt
CC(O)c1nc2ccccc2n1CCCc1ccccc1 (centres undefined),0,6,7,105,nt
COC(=O)CNc1nc(Cl)nc(Nc2ccc(C)cc2)n1,0,15,5,101,nt
COc1ccc2oc(C(=O)OCC(=O)N(C)C3CCCCC3)c(C)c2c1,0,-2,59*,122,nt
Cn1c(=O)c(-c2ccccc2)nc2ccccc21,0,2,58*,103,+
CC(C)c1ccc(S(=O)(=O)c2n[nH]n3c2nc(=O)c2ccccc23)cc1,0,-5,50*,105,i
COc1ccc(Cc2c(-c3ccc(C#N)cc3)nc3c(Cl)cc(C(F)(F)F)cn23)c(C)c1,nt,nt,-11,nt,nt
COc1cc(C(=O)NNC(=S)NC(=O)c2ccc(F)cc2)cc(OC)c1OC,0,42,35*,106,i
Cc1ccc(S(=O)(=O)c2cc3c(=O)n4ccccc4nc3n(C)c2=N)cc1,0,-2,58*,99,i
Cc1ccc(NC(=O)CCNC(=O)c2ccco2)cc1F,0,-6,7,102,nt
COc1ccc(/C=C/C(=O)Nc2cccc(S(=O)(=O)NC3=NCCCCC3)c2)cc1OC,0,25,19,91,nt
Cc1ccccc1NC(=O)Nc1nc2ccc(S(C)(=O)=O)cc2s1,0,28,0,74*,nt
CCc1nn(CCCC(=O)NCc2cc(Br)ccc2OC)c(=O)c2cc3occc3n12,0,-6,-12,nt,nt
CCc1nn(CC(=O)NCCC(C)C)c(=O)c2cc3c(OC)cccc3n12,1,7,40*,96,i
O=C1CS/C(=N\N=C\c2ccco2)N1c1ccccc1,0,5,42*,117,i
O=C(CCN1C(=O)C2C3C=CC(C4CC34)C2C1=O)OCC(=O)c1ccccc1 (centres undefined),0,-11,-5,103,nt
CN(NC(=O)C(=O)NCc1ccco1)C(=O)Nc1ccc(Cl)cc1,nt,nt,6,nt,nt
SMILES,Efflux pump inh,Arrestin-AP2 inh,Neddyl block,Pemphigus Ab inh,Neddyl inh conf
O=C(Cn1c(=O)oc2cccnc21)Nc1ccc(C(F)(F)F)cc1,0,-2,40*,101,i
CCCS(=O)(=O)NC(=O)C1(C)CCCN(C(=O)c2ccc(SC(F)(F)F)cc2)C1 (centres undefined),nt,nt,-2,nt,nt
CCc1nnc(NC(=O)CSc2nnc(-c3ccccc3O)n2-c2ccc(C)cc2C)s1,0,-9,41*,nt,i
Cc1cc(/C=C(\C#N)C(=O)OCC(=O)NC(=O)NC(C)(C)C)c(C)n1CCC(C)C,0,17,40*,100,i
COc1ccc(/C=N/NC(=O)c2cc3cc(OC)c(OC)cc3[nH]2)cc1,0,13,46*,93,i
COc1ccc(C(=O)N2CCCC(C(N)=O)C2)cc1S(=O)(=O)N1CCOCC1 (centres undefined),0,-8,-16,nt,nt
COc1ccc(OC)c(NC=C2C(=O)OC3(CCCCC3)OC2=O)c1,0,-3,52*,103,i
COC(=O)c1cnn2c(C(F)(F)F)cc(-c3ccccc3)nc12,1,6,nt,104,nt
O=C(C1CCN(S(=O)(=O)c2cc(Cl)ccc2Cl)CC1)N1CCCC1,0,6,5,108,nt
Cc1c(C(=O)O)sc2nc(/C=C/c3cccc(F)c3)[nH]c(=O)c12,0,15,40*,104,nt
CC(=O)c1sc(NC(=O)C2CCCN2S(=O)(=O)c2ccccc2F)nc1C (centres undefined),0,24,-117,101,nt
CC(C)c1ccc(/C=C/C(=O)NC(=S)Nc2ccc(CN3CCOCC3)cc2)cc1,0,1,40*,106,i
O=C1CC(N2CCN(S(=O)(=O)c3ccc([N+](=O)[O-])cc3)CC2)C(=O)N1c1ccccc1F (centres undefined),0,-7,-17,?,nt
O=C1c2cccc3c([N+](=O)[O-])ccc(c23)C(=O)N1c1nccs1,1.2*,8,55*,101,nt
CCOC(=O)c1[nH]c2ccc(OC)cc2c1NC(=O)c1ccccc1C(=O)O,0,4,43*,95,i
Cc1cc(F)ccc1S(=O)(=O)Nc1ccccc1C(=O)NCc1ccccn1,0,-13,45*,99,i
CC(C)c1ccc(NC(=O)CCCC(=O)NCCc2ccccc2)cc1,0,-6,0,113,nt
COc1ccc(O)c(C(=O)c2cnn(C(=O)c3cccc(S(=O)(=O)N(C)C)c3)c2)c1,0,-13,8,92,nt
O=C1Nc2ccc(S(=O)(=O)N3CCCCCC3)c3cccc1c23,0,11,36,nt,nt
CCOC(=O)N1CCN(C(=O)CSc2ccc3nnc(-c4ccccn4)n3n2)CC1,0,-6,44*,97,i
COC(=O)COc1ccc2oc(=O)cc(-c3cc4cccc(OC)c4o3)c2c1,0,4,42*,95,i
CNc1cncc(-c2ccccc2NC(C)=O)n1,nt,nt,42*,nt,i
CCOC(=O)Nc1c(C(=O)OC)[nH]c2cccc(OC)c12,0,2,42*,105,i
O=C1NC(c2ccc3c(c2)OCO3)Oc2ccccc21 (centres undefined),0,6,42*,100,i
COC(=O)c1ccc(/C=C2\CCn3c2nc2cc(C(=O)O)ccc2c3=O)cc1,0,4,55*,100,+
CCCCNC(=O)[C@@H]1CSC2c3ccc(OC)c(OC)c3C(=O)N21 (some centres undefined),0,-1,42*,101,i
CCc1nnc(NC(=O)CCc2ccccc2OC)s1,0,2,-10,105,nt
O=C(NC1CCCN(Cc2ccc(Cl)cc2)C1)c1cnc2ccccn2c1=O (centres undefined),0,3,41*,122,nt
COc1ccc2cc3cc(C(=O)NCCCN4CCc5ccccc5C4)sc3nc2c1,-1,17,47*,100,+

# Screening results (PubChem BioAssay)
